Data from ChEMBL document CHEMBL1133536, “Cation substitution in cationic phosphonolipids: a new concept to improve transfection activity and decrease cellular toxicity” (J Med Chem, 2000).
“And” between values parts separate entries of the source, which are not always exact repeats. Equal values may be shown once.

How the values were obtained:
[1] = target: T1, Aspartate aminotransferase, mitochondrial (Mus musculus) (UniProt P05202); assay: In vivo toxic effect as serum aspartate aminotransferase (ASAT) 24 hr after cholesterol complexed 50 ug pTG11033 plasmid injection into mice; type: functional, organism-based
T1 sequence (whole entry): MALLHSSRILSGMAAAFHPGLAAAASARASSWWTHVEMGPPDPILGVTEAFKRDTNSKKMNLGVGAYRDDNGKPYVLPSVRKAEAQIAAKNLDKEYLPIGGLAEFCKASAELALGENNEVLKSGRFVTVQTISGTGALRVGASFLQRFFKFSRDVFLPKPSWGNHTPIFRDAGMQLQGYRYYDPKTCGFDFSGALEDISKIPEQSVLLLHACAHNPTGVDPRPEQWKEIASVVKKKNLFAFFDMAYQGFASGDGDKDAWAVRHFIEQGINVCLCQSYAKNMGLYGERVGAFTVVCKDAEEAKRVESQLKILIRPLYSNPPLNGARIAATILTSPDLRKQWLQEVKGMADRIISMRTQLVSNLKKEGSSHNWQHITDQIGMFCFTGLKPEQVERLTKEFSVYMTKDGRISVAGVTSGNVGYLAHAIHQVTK
How it was run: (§1)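 Female Swiss mice, 6 weeks old, given one 200 µL tail-vein injection of cationic phosphonolipid/pTG11033 lipoplexes (lipid:DNA charge ratio 4, 50 µg DNA per animal). Lipoplexes were held 30 min at room temperature beforehand. Serum was taken from coagulated blood 24 h later and transaminases measured on an automated analyser. Results are mean (SEM) of 6 animals. TI = transfected/control mouse transaminase level.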

[2] = target: T1, Aspartate aminotransferase, mitochondrial (Mus musculus); assay: In vivo toxic effect as serum aspartate aminotransferase (ASAT) 24 hr after 50 ug pTG11033 plasmid injection without co-lipid into mice; type: functional, organism-based; how it was run: as §1
[3] = (§2) In vivo toxic effect of alanine aminotransferase (ALAT) was determined 24 hr after mice were injected with 50 microg of pTG11033 plasmid complexed with compound into serum with cholesterol; type: ADME, organism-based; set-up: unit not given beside the values; conditions: mouse; how it was run: as §1
[4] = target: T1, Aspartate aminotransferase, mitochondrial (Mus musculus); assay: In vivo toxic effect as serum aspartate aminotransferase (ASAT) 24 hr after DOPE complexed 50 ug pTG11033 plasmid injection into mice; type: functional, organism-based; how it was run: as §1
[5] = In vivo toxic effect of alanine aminotransferase (ALAT) was determined 24 hr after mice were injected with 50 microg of pTG11033 plasmid complexed with compound into serum without co-lipid; type: ADME, organism-based; conditions: mouse; how it was run: as §1
[6] = In vivo toxic effect of alanine aminotransferase (ALAT) was determined 24 hr after mice were injected with 50 microg of pTG11033 plasmid complexed with compound into serum with DOPE; type: ADME, organism-based; conditions: mouse; how it was run: as §1
[7] = target: T1, Aspartate aminotransferase, mitochondrial (Mus musculus); assay: Toxicity index as ratio of serum ASAT levels in transfected and control mice; type: functional; how it was run: as §1
[8] = as §2; type: ADME, organism-based; conditions: mouse; how it was run: as §1

Compound | Toxicity [1] | Toxicity [2] | Toxicity [3] | Toxicity [4] | Toxicity [5] | Toxicity [6] | TI [7] | Toxicity [8]
CCCCCCCC/C=C\CCCCCCCC(=O)OCC(C[N+](C)(C)C)OC(=O)CCCCCCC/C=C\CCCCCCCC.[Cl-] (stereo not given) | 255 | 657 | 37 | 275 | 70 | 74 |  | 
CCCCCCCCCCCCCCOP(=O)(C[N+](C)(C)C)OCCCCCCCCCCCCCC.[I-] | 75 | 80 | 24 | 130 | 25 | 31 | 1.12 [middle of 4 runs] | 
CCCCCCCC/C=C/CCCCCCCCOP(=O)(C[N+](C)(C)C)OCCCCCCCC/C=C/CCCCCCCC.[I-] | 225 | 900 | 70 | 125 | 250 | 30 |  | 
CCCCCCCCCCCCCCOP(=O)(CC[As+](C)(C)C)OCCCCCCCCCCCCCC.[I-] | 190 | 79 |  | 155 | 26 | 34 | 1.47 [middle of 4 runs] | 41
CCCCCCCC/C=C/CCCCCCCCOP(=O)(CC[P+](C)(C)C)OCCCCCCCC/C=C/CCCCCCCC.[I-] | 685 | 250 |  | 646 | 35 | 65 |  | 184
CCCCCCCC/C=C/CCCCCCCCOP(=O)(CC[As+](C)(C)C)OCCCCCCCC/C=C/CCCCCCCC.[I-] | 600 | 225 | 172 | 303 | 35 | 36 |  | 
CCCCCCCCCCCCCCOP(=O)(CC[P+](C)(C)C)OCCCCCCCCCCCCCC.[I-] | 174 | 120 | 34 | 145 | 55 | 39 | 1.69 (2×) and 2.39 and 2.45 | 
